Consider 167 variants from the RNAGym collection of RNA variant scans (doi:10.1126/science.aae0568).

Variants at the floor of the assay were thinned out.

B1: tRNA (parent)
chain: GUUCCGUUGGCGUAAUGGUAACGCGUCUCCCUCCUAAGGAGAAGACUGCGGGUUCGAGUCCCGUACGGAACG

The variants in the data set derive from B1. The data set can be described thus: yeast fitness relative to wild type (ratio to wild type); higher = fitter; tRNA-Arg(CCU), competitive growth, 37 C, YPD. Summed up: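 Start and end populations of a pooled competition were compared by 100-nucleotide paired-end sequencing of gene amplicons. The Saccharomyces cerevisiae strains carried tRNA-Arg(CCU) gene variants at the native genomic locus, synthesised with a 3% per-site mutation rate at 69 sites, and competed in YPD at 37°C for 24 hours in six parallel replicates. Darwinian fitness relative to wild type was based on the change in genotype frequencies. Genotypes required ≥ 100 starting reads, and estimates < 0.5 were set to 0.5.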
On to A14U U35C C55A C60A, for which the yeast fitness is no more than 0.5.
Take A14U G17A C29G C34U U35A G38C C55G A69G A70C: the yeast fitness was 0.511.
Next, A15C C27G: 0.571.
Next, A15C A20G C61U C62U A69G: 0.764.
Next, A15C A20C C33U C34U C61G: no more than 0.5; A14U G41C U59A C61A C66U G68C: no more than 0.5; A15C A21G C22U A43U A57U: no more than 0.5.
For the variant A14U U47A G56A, the yeast fitness was no more than 0.5.
Next, A14U U16A C33G: no more than 0.5; A14U G48C: 0.714; A14U U19C A65U: no more than 0.5.
Next, A15C A40C C49G: no more than 0.5.
With A14U U19G C30G, the yeast fitness is no more than 0.5.
Next, A14U G48A A70U: 0.661; A15C C22A G25C U28A A36U A70G: no more than 0.5; A15C A43U C46A: 0.502.
Next, A14U C34G A37C G50U C62U: no more than 0.5; A15C A37U: 0.624.
Next, A14U G50C U53A A57U A65U: 0.687; A15C A42G: 0.76; A15C A36G U47C C55A A69U: 0.538.
Turning to A14U U54C C62U, the yeast fitness is no more than 0.5.
Regarding A14U U28A G51A, the yeast fitness was no more than 0.5.
Next, A14U C55A U59G A65C: 0.561; A14U G17C C24A C30G: 0.524.
Next, A15C A36U C55A A65U: no more than 0.5; A14U G56A: 0.619.
Take A14U G18C A69U: the yeast fitness was no more than 0.5.
Next, A15C C29A C60G G68A: 0.609; A14U U35C C55G C61G C66U: no more than 0.5.
A14U G23C C55A: the yeast fitness was 0.559.
As for A14U G23A U32C, the yeast fitness is no more than 0.5.
A14U G18C: the yeast fitness amounted to 0.583.
Next, A15C A43U A65G: 0.583.
Consider A14U C49G A57U, for which the yeast fitness is no more than 0.5.
For A14U G17C C24A C30G A57G, the yeast fitness is no more than 0.5.
Next, A15C C27U A42C: no more than 0.5; A15C A65G: 0.829; A15C C24G C34U A43G: no more than 0.5.
For the variant A14U U16G U19A G56A G67A, the yeast fitness was no more than 0.5.
Consider A14U U28A G56C G67U, for which the yeast fitness is no more than 0.5.
Next, A14U G39C: 0.507.
Next, A15C A21U C24U: no more than 0.5; A14U C55A A65C: no more than 0.5.
Next, A15C C27U C31A: no more than 0.5; A14U G67A: 0.733; A14U U16A C31G U47C G68C: no more than 0.5.
As for A14U G23C A70C, the yeast fitness came out at 0.586.
Next, A15C A21G: 0.58; A14U U32C A40C G67A: 0.529.
Next, A14U G17A C22U C33G G67U: 0.613; A14U U59A G67A: 0.578.
Next, A14U U28A G41C A42U G52A A70C: no more than 0.5.
For the variant A15C A21C C27G C62U, the yeast fitness was determined as 0.534.
Next, A15C A45C: 0.587.
Next, A15C A45G: 0.583.
In the case of A15C C22U G38A C55G, the yeast fitness was no more than 0.5.
Next, A14U G25A C62A G63A A70G: no more than 0.5.
Take A15C C22U U54A: the yeast fitness was 0.636.
In the case of A14U U19A A36C G58C A69U, the yeast fitness came to 0.555.
As to A14U G18C A70G, the yeast fitness came out at 0.715.
Turning to A15C A36G, the yeast fitness was determined as 0.888.
With A15C A36G C49U G67U, the yeast fitness worked out at 0.632.
Take A14U U35C C66G: the yeast fitness was no more than 0.5.
Next, A14U C46A G51C A57U U64G: 0.584.
Next, A15C A36G G56A C61U: no more than 0.5.
As to A15C A43C, the yeast fitness is 0.609.
Next, A15C A40U A70U: 0.563.
Next, A14U G25A C60G C66G: no more than 0.5.
Next, A14U G25C G39C U54G A65U: no more than 0.5.
As for A14U G41C C49U A65U, the yeast fitness was no more than 0.5.
Next, A14U G23A C29G C46A C55G G68A: no more than 0.5.
Next, A15C A40G U53C: no more than 0.5; A14U U59G A65U: 0.547.
Next, A15C A20C A21U C30U A40U: no more than 0.5; A15C A20C C55U: no more than 0.5; A15C A37C U59C: 0.814.
On to A15C A40C U54C, for which the yeast fitness was no more than 0.5.
Take A15C A20G C33A A36C U47A: the yeast fitness was no more than 0.5.
In the case of A14U G17A C22U C62A, the yeast fitness is no more than 0.5.
As to A14U G17A C31U C61A G68C, the yeast fitness was no more than 0.5.
Next, A14U G18A C24A C34A: 0.53; A14U C34G A43C A70U: no more than 0.5; A14U U26A C55G A65C: no more than 0.5.
Next, A15C C22G A43C: no more than 0.5; A14U G17A G23C C29U C34G A43G A45C U54G: no more than 0.5; A14U C61G: no more than 0.5.
Next, A14U C46G G63A: 0.53; A14U G44C G51A A70U: 0.596.
In the case of A14U U19A G23A A43C A57G U64G, the yeast fitness was no more than 0.5.
Next, A14U U19A C31U: no more than 0.5.
Next, A14U G18C C34U: no more than 0.5; A14U U16C A21G C24U C46G C62U: no more than 0.5; A14U G58A C61U: 0.509.
With A14U U26A C33A G63A, the yeast fitness was no more than 0.5.
Turning to A15C A42G C49A, the yeast fitness was found to be 0.605.
Next, A15C A20G A65U A69G: no more than 0.5.
Next, A14U C34G C61G A70C: no more than 0.5; A14U G44A G58C: no more than 0.5; A14U G18C C29U A37U: no more than 0.5.
Next, A15C A43C G58A: no more than 0.5.
Take A14U U35C A37U: the yeast fitness is no more than 0.5.
Next, A14U U35G C62G: no more than 0.5; A15C A36C G48A: 0.516; A15C C27U C31A C55U G68A: no more than 0.5.
Turning to A15C A43C G48C, the yeast fitness was determined as 0.544.
Next, A14U U19A: 0.709; A14U U35C U53G C66G: no more than 0.5; A14U G17A A45U G58C: no more than 0.5.
A14U C33G A37G A40C C49G G67C: the yeast fitness is no more than 0.5.
Next, A15C C27A U32G: 0.709; A15C A69G: 0.877.
Next, A15C A20G C31A U59C A69G: no more than 0.5; A15C A20C A65U: no more than 0.5.
Next, A14U G39C C55G C62A: no more than 0.5.
Regarding A14U G17C U53G, the yeast fitness was found to be 0.603.
Next, A14U U16A A65U: 0.626.
For the variant A15C A42G C49A G56C G67U, the yeast fitness was no more than 0.5.
Next, A15C A21G C22U U47C: no more than 0.5; A14U G41A: 0.674.
Next, A15C A21U G23A: no more than 0.5.
Next, A14U C46A: 0.599.
As for A14U C46U, the yeast fitness stood at 0.664.
Next, A15C C24U: 0.601; A15C C24A: no more than 0.5.
Next, A14U C34A C46U: no more than 0.5; A14U G23C C29G G51A G56U: no more than 0.5.
Next, A14U U59C A70C: no more than 0.5; A14U C46A C66U: no more than 0.5.
Take A14U G44C G52A U59C U64G: the yeast fitness worked out at 0.646.
Next, A15C A36G G39C C55U C66U: no more than 0.5; A15C A20G G51A C55G: 0.532.
Next, A14U G17A G23C C29U C34G A45C U54G G56A: no more than 0.5.
Next, A14U G25A A42G C66G: 0.767.
Regarding A14U C49A A57G, the yeast fitness was determined as 0.542.
For the variant A15C, the yeast fitness amounted to 0.904.
Next, A15C A21C C34U A37U: no more than 0.5; A15C C27G G48A C49G: no more than 0.5; A14U G44C G51A G63A A70U: no more than 0.5.
As for A15C A43U C49G, the yeast fitness came to 0.515.
With A15C A36C G48A G67A, the yeast fitness worked out at 0.541.
Next, A14U G18C G39C C49G C61U: no more than 0.5; A14U C31U G51A G63C: no more than 0.5.
On to A14U U64C, for which the yeast fitness came out at 0.71.
Next, A14U U54C C62U G68C: no more than 0.5.
Next, A15C A36C G38C G52A: no more than 0.5.
A14U G23U: the yeast fitness was found to be 0.59.
Next, A15C A36U C61A: no more than 0.5; A14U G25A C61U: 0.649; A14U U19A C24G U54A: no more than 0.5.
Next, A14U C34G C61G: no more than 0.5; A15C C27A G58A A70U: 0.525.
Next, A15C A36U C49U A65C: no more than 0.5; A14U C55G: 0.578.
Consider A14U C55A, for which the yeast fitness was found to be 0.575.
Next, A15C A57G: 0.812; A14U C34G: no more than 0.5; A15C A36U A37G A65C: no more than 0.5.
Next, A15C C27G G39C U47A: 0.689; A15C C22A A42C C46A A65U: no more than 0.5.
Next, A15C C24G A37C C60U: no more than 0.5; A14U U26A C66A: no more than 0.5; A14U U28A C33U: 0.714.
A14U U28A C46G: the yeast fitness was no more than 0.5.
Take A14U C49A: the yeast fitness worked out at 0.543.
In the case of A15C C24G A69U, the yeast fitness is 0.533.
Next, A14U U26C C31U G68A: no more than 0.5.
